# Measurements gathered from unrelated publications.
# Target: Histamine H1 receptor (HRH1, Homo sapiens, UniProt P35367)
SMILES,test,setting,measurement,value
COc1ccc(-n2nc(OCCCN3CCCCC3)ccc2=O)cc1,ligand displacement,1 µM,inhibition,16.7%
N#Cc1cc(Cn2c(N3CCCC3)nc3ccccc32)ccc1F,ligand displacement,10 µM,inhibition,73%
C[C@H](NC(=O)Nc1cc2[nH]ncc2c(CO)n1)c1ccccn1,cell-free assay,10 µM,inhibition,4.18%
CCCNc1nc2ccccc2n1Cc1ccc(Cl)cc1,ligand displacement,10 µM,inhibition,97.8%
CN(C)CCOC1c2ccccc2C=Cc2ccccc21,binding,,kon,833000 M⁻¹ s⁻¹
O=C(c1ccc(F)cc1)N(Cc1ccccc1)C1CCCCC1,cell-free assay,10 µM,inhibition,23%
CCN(Cc1ccccc1C(F)(F)F)C(=O)C1CCN(S(=O)(=O)c2ccc3[nH]ncc3c2)CC1,"ligand displacement, radioligand",10 µM,inhibition,26%
CC(C)(C)OC(=O)N1CCCC1CNC1CCC(c2cc(F)ccc2F)(S(=O)(=O)c2ccc(Cl)cc2)CC1 (centres unmarked),cell-free assay,10 µM,inhibition,25.6%
CN1CCC(=C2c3ccccc3CCc3cccnc32)CC1,binding,,koff,0.000147 s⁻¹
CN1CCN(CCCOc2ccc(=O)n(-c3ccc(Cl)c(Cl)c3)n2)CC1,ligand displacement,1 µM,inhibition,40.7%
O=C1N=C(N2CCCCN2)S/C1=C\c1ccc(F)cc1O,"ligand displacement, radioligand",10 µM,inhibition,< 10%
CN(C)CCOC1c2ccccc2CCc2ccccc21,binding,,kon,1.1e+06 M⁻¹ s⁻¹
CCN(CC)c1ccc(C2Nc3ccc(C(=O)c4ccccc4)cc3NC3=C2C(=O)CC(C)(C)C3)cc1 (centres unmarked),"ligand displacement, radioligand",10 µM,inhibition,40%
CN1CCC(C2c3ccccc3C=Cc3ccccc32)CC1,binding,,koff,0.00035 s⁻¹
Ic1cccc2cnccc12,"ligand displacement, radioligand",10 µM,inhibition,0%
Oc1cccc(Nc2nc(-c3ccc(F)cc3F)cs2)c1,cell-free assay,10 µM,inhibition,-19.9%
CN1CCN(C2c3ccccc3CCc3ccccc32)CC1,binding,,koff,0.002 s⁻¹
